Values after ≈ are worked out from the molar mass of the structure shown. Active and inactive are the calls of the source. No cut-off for these calls is given here.

As usually defined, the IC50 is the concentration that gives 50% inhibition. As a reminder, the MIC is the lowest concentration found to suppress growth. The low end stands for a more susceptible organism, the high end for a less susceptible organism.

Data set [1] can be described thus: Displacement of F-NEO from human mitochondrial rRNA-A site C1410U mutant after 10 to 20 mins by fluorescence assay. Summed up: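 A 100 nM F-NEO:A-site RNA complex in 10 mM HEPES, 50 mM NaCl, 0.04 mM EDTA, pH 7.0 was titrated with 2-fold dilutions of ligand from 20 to 0.009 μM, or from 60 or 40 μM for weaker ligands. Incubated 10-20 min at room temperature, fluorescence read at ex 485/em 525 nm. IC50 from dose-response curve fit.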

Data set [2] deals with Bacillus anthracis. Briefly: Antibacterial activity against NEO-sensitive Bacillus anthracis BA852 at 6.25 uM after 15 to 20 hrs by CLSI protocol based microdilution assay relative to control. The class given is functional. Summed up: (§1)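 Exponential-phase cultures were exposed to 6.25 μM compound in duplicate with neomycin as reference, at 37 °C in a humidified incubator for 15-20 h. Broth and culture controls received sterile water with 1% DMSO. Percent growth inhibition was calculated against the growth and background controls.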
On the technique in general: In broth dilution the organism is exposed to a series of concentrations in liquid medium.

Data set [3] has as its system Escherichia coli. Briefly: Antibacterial activity against multidrug-resistant Escherichia coli H4H at 6.25 uM after 15 to 20 hrs by CLSI protocol based microdilution assay relative to control. The class given is functional. Summed up: as §1
In data set [4] the test system is Escherichia coli. Briefly: Antibacterial activity against Escherichia coli O157:H7 at 6.25 uM after 15 to 20 hrs by CLSI protocol based microdilution assay relative to control. It counts as functional. Summed up:
as §1

The subject of data set [5] is Staphylococcus aureus. Briefly: Antibacterial activity against NEO-sensitive Staphylococcus aureus C2 after 15 to 20 hrs by CLSI protocol based microdilution assay. The class given is functional. In a few lines:
(§2)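 CLSI broth microdilution MIC in triplicate on exponential-phase cells, ~3×10^5 cells per mL in cation-adjusted Mueller-Hinton broth. Compound was added from 10× stocks in 10% DMSO as serial 2-fold dilutions, final 50 to 0.78 μM. Plates were incubated at 37 °C, humidified, 15-20 h. Growth was read as absorbance at 595 nm, and percent inhibition was averaged over triplicates.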

Data set [6] has as its system Staphylococcus aureus. Description: Antibacterial activity against NEO-sensitive Staphylococcus aureus C1 after 15 to 20 hrs by CLSI protocol based microdilution assay. The class given is functional. Summed up:
as §2

For data set [7], the system named is Staphylococcus aureus. Briefly: Antibacterial activity against NEO-sensitive Staphylococcus aureus NRS77 after 15 to 20 hrs by CLSI protocol based microdilution assay. The class given is functional. Summed up:
as §2

Data set [8] concerns Staphylococcus aureus. Briefly: Antibacterial activity against NEO-sensitive Staphylococcus aureus 6538 after 15 to 20 hrs by CLSI protocol based microdilution assay. It counts as functional. In a few lines: as §2
Data set [9] has as its system Ribosomal RNA A-site. Briefly: Binding affinity to rRNA-A site in Escherichia coli S30 extract assessed as inhibition of protein translation after 20 mins. The class given is nucleic-acid assay.
Data set [10] has as its system Ribosomal RNA A-site. Description: Binding affinity to rRNA-A site in human MDA-MB-231 cells assessed as inhibition of protein translation. The class given is cell-based.
A further data set relates to Klebsiella pneumoniae. Briefly: Antibacterial activity against Klebsiella pneumoniae NR-151410 at 6.25 uM after 15 to 20 hrs by CLSI protocol based microdilution assay relative to control. The class given is functional. Summed up: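 Single-concentration screen at 6.25 μM against exponential-phase cultures, in duplicate, with NEO as reference. Enterococcus was grown in BHI broth, M. smegmatis in TS broth with 0.05% Tween 80, and all other strains in TS broth. The 1% DMSO water vehicle was added to broth (background) and culture (growth control). Incubation was 37 °C, humidified, 15-20 h. Result is percent growth inhibition.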

In data set [11] the test system is Staphylococcus aureus. Briefly: Antibacterial activity against NEO-sensitive Staphylococcus aureus 25923 after 15 to 20 hrs by CLSI protocol based microdilution assay. It counts as functional. In a few lines: (§3)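 CLSI broth microdilution on exponential-phase bacteria at ~3×10^5 cells/mL in cation-adjusted Mueller-Hinton broth. Serial 2-fold dilutions gave final concentrations of 50 to 0.78 μM; compound stocks were 10× in 10% DMSO. Incubated at 37 °C for 15-20 h, growth read at A595. Percent inhibition averaged over triplicates; MIC in μM.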

Data set [12] has as its system Staphylococcus aureus. Description: Antibacterial activity against NEO-sensitive Staphylococcus aureus harboring NorA mutant after 15 to 20 hrs by CLSI protocol based microdilution assay. The class given is functional. Summed up: as §3
Data set [13] concerns Staphylococcus epidermidis. Description: Antibacterial activity against NEO-sensitive Staphylococcus epidermidis 12384 after 15 to 20 hrs by CLSI protocol based microdilution assay. It counts as functional. In a few lines: as §3
Data set [14] deals with Staphylococcus aureus. Description: Antibacterial activity against methicillin-resistant Staphylococcus aureus 33591 after 15 to 20 hrs by CLSI protocol based microdilution assay. It counts as functional. Summed up: as §3
Data set [15] deals with Staphylococcus aureus. Description: Antibacterial activity against methicillin-resistant Staphylococcus aureus A960649 after 15 to 20 hrs by CLSI protocol based microdilution assay. It counts as functional. Summed up:
as §3

The subject of data set [16] is Staphylococcus aureus. Briefly: Antibacterial activity against methicillin-resistant Staphylococcus aureus SU-5 after 15 to 20 hrs by CLSI protocol based microdilution assay. The class given is functional. Summed up: as §3
For data set [17], the system named is Staphylococcus aureus. Description: Antibacterial activity against methicillin-resistant Staphylococcus aureus M0602 after 15 to 20 hrs by CLSI protocol based microdilution assay. It counts as functional. Summed up: as §3
A further data set deals with Streptococcus pyogenes. Briefly: Antibacterial activity against NEO-resistant Streptococcus pyogenes C203 after 15 to 20 hrs by CLSI protocol based microdilution assay. It counts as functional. Summed up:
as §3

The subject of data set [18] is Bacillus anthracis. Briefly: Antibacterial activity against NEO-sensitive Bacillus anthracis BA852 after 15 to 20 hrs by CLSI protocol based microdilution assay. The class given is functional. Summed up:
as §3

Data set [19] has as its system Mycolicibacterium smegmatis. Description: Antibacterial activity against NEO-sensitive Mycobacterium smegmatis after 15 to 20 hrs by CLSI protocol based microdilution assay. The class given is functional. Summed up:
as §3

Data set [20] relates to Escherichia coli. Briefly: Antibacterial activity against NEO-sensitive Escherichia coli ATCC 25922 after 15 to 20 hrs by CLSI protocol based microdilution assay. It counts as functional. In a few lines: as §3
Data set [21] has as its system Escherichia coli. Description: Antibacterial activity against NEO-sensitive Escherichia coli harboring TolC mutant after 15 to 20 hrs by CLSI protocol based microdilution assay. It counts as functional. Summed up: as §3
The test system of data set [22] is Escherichia coli. Description: Antibacterial activity against multidrug-resistant Escherichia coli H4H after 15 to 20 hrs by CLSI protocol based microdilution assay. The class given is functional. Summed up: as §3
Data set [23] can be described thus: Toxicity in Caenorhabditis elegans infected with methicillin-resistant Staphylococcus aureus assessed as effect on nematode larvae viability by measuring decrease in formazan production at 6.25 to 50 uM after 24 hrs by MTT assay relative to control.
A short description of data set [24]: Toxicity in Caenorhabditis elegans infected with methicillin-resistant Staphylococcus aureus assessed as effect on nematode larvae viability by measuring decrease in formazan production at 3.13 to 1.56 uM after 24 hrs by MTT assay. For orientation: Tetrazolium dyes change colour on reduction, which living cells bring about.

Consider `NC[C@@H]1O[C@H](O[C@H]2[C@@H](O)[C@H](O[C@@H]3[C@@H](O)[C@H](N)C[C@H](N)[C@H]3O[C@H]3O[C@H](CN)[C@@H](O)[C@H](O)[C@H]3N)O[C@@H]2CNC(=O)Cc2ccc3ccc4cccc5ccc2c3c45)[C@H](N)[C@@H](O)[C@@H]1O`, for which the IC50 in data set [1] is 274 nM; in the data set with Ribosomal RNA A-site [9], 1280 nM; in the data set with Ribosomal RNA A-site [10], 1200 to 1280 nM. The result in the data set on Bacillus anthracis [2] and with Escherichia coli [3] was inactive. Moreover, the Activity in the data set with Escherichia coli [4] was determined as 0%; in the data set on Klebsiella pneumoniae, 10%. For the same compound, the MIC against Staphylococcus aureus [5], against Staphylococcus aureus [6], against Staphylococcus aureus [7] and in the data set on Staphylococcus aureus [8] was > 25 µM in each case.
`NC[C@@H]1O[C@H](O[C@H]2[C@@H](O)[C@H](O[C@@H]3[C@@H](O)[C@H](N)C[C@H](N)[C@H]3O[C@H]3O[C@H](CN)[C@@H](O)[C@H](O)[C@H]3N)O[C@@H]2CSCCNC(=O)CCCc2ccc3ccc4cccc5ccc2c3c45)[C@H](N)[C@@H](O)[C@@H]1O`: the MIC in the data set with Staphylococcus aureus [11] is 12.5 µM (≈ 11.8 µg/mL); against Staphylococcus aureus [12] it was 6.25 to 12.5 µM (≈ 5.9 to 11.8 µg/mL); in data set [13], 6.25 µM (≈ 5.9 µg/mL); against Staphylococcus aureus [14] it was 12.5 µM (≈ 11.8 µg/mL); against Staphylococcus aureus [15] it was 12.5 µM (≈ 11.8 µg/mL); in the data set on Staphylococcus aureus [16], 25 µM (≈ 23.6 µg/mL). Further, the MIC against Staphylococcus aureus [17] was 25 µM (≈ 23.6 µg/mL); with Streptococcus pyogenes, 50 µM (≈ 47.2 µg/mL); against Bacillus anthracis [18] it was 6.25 µM (≈ 5.9 µg/mL); in data set [19], 6.25 µM (≈ 5.9 µg/mL); with Escherichia coli [20] it was > 25 µM; in the data set on Escherichia coli [21] it was 6.25 µM (≈ 5.9 µg/mL). Besides, the MIC against Escherichia coli [22] was > 25 µM. Also, the IC50 in data set [1] is 126 nM; with Ribosomal RNA A-site [9] it was 927 nM; in the data set with Ribosomal RNA A-site [10], 927 nM. For the same compound, the Activity in the data set with Bacillus anthracis [2] is on record as 100%; in the data set with Escherichia coli [3], “<=30%”; with Escherichia coli [4] it was 3%; in the data set on Klebsiella pneumoniae, 20%.
Turning to `NC[C@@H]1O[C@H](O[C@H]2[C@@H](O)[C@H](O[C@@H]3[C@@H](O)[C@H](N)C[C@H](N)[C@H]3O[C@H]3O[C@H](CN)[C@@H](O)[C@H](O)[C@H]3N)O[C@@H]2CSCCNC(=O)CCc2ccc3ccc4cccc5ccc2c3c45)[C@H](N)[C@@H](O)[C@@H]1O`, in data set [1], the IC50 is 147 nM. In addition, the result in the data set on Bacillus anthracis [2] and with Escherichia coli [3] was inactive. Moreover, the MIC was 12.5 µM (≈ 11.6 µg/mL) with Staphylococcus aureus [5], 25 µM (≈ 23.3 µg/mL) with Staphylococcus aureus [6], 6.3 µM (≈ 5.86 µg/mL) against Staphylococcus aureus [7] and 12.5 µM (≈ 11.6 µg/mL) in the data set on Staphylococcus aureus [8]. Also, the Activity in data set [23] was 50 to 75%; in data set [24] it was “Non-Toxic”; with Klebsiella pneumoniae, 18%.
